The list is not random: actives were taken first. Their share in the collection is about 2.3%.
Mcl-1 Bim block = inhibitors of Bim peptide binding to Mcl-1, primary screen, biochemical, bead-based flow cytometry, multiplex; Induced myeloid leukemia cell differentiation protein Mcl-1 (Homo sapiens), Q07820; Bim peptide-Mcl-1 binding; inhibition, % at 10 µM; hit rate 0.1% among 190,000; in the data active = inhibition above about 40%;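 note: 0% = no compound tracer wells and 100% = peptide blocker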
DSG3 Ab inh = inhibitors of pemphigus antibody binding to DSG3, primary screen, biochemical, bead-based, flow cytometry, scFv-GFP; AID 588358, 2011; binding (percent of control), % at 10 µM; DSG3-coupled beads, scFv-anti-DSG3-GFP binding; hits give low values; Desmoglein-3 (Homo sapiens), P32926; hit rate 0.48% among 310,000;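 active = binding more than 3 SD below its plate's average and above zero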;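 note: hits lower antibody fragment binding to DSG3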
Mcl1-Bid inh = Mcl-1/Bid binding inhibitors, primary screen, biochemical, TR-FRET, 1536-well; Induced myeloid leukemia cell differentiation protein Mcl-1 (Homo sapiens), Q07820; TR-FRET Mcl-1/Bid-Dy647 peptide binding; inhibition, % at 21.7 µM; hit rate 0.97% among 220,000; AID 1021, 2008;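 active = compounds that cut the binding signal by more than half at the single screening dose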;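 note: His-tagged Mcl-1 with europium anti-His antibody binding Bid BH3 peptide; 0% = Mcl-1 plus peptide wells and 100% = peptide-only wells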
T cell HTS = modulators of CD8 T cell-vesicle binding, primary screen, mouse 2C CD8+ T cells, flow cytometry. response (vesicle binding), % at 7 µM. hit rate 0.068% among 330,000. AID 2052, 2009. 2C CD8+ T cell-vesicle binding; hits give low values;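 active = response, share of CD8 T cells binding vesicles, and their 90th percentile fluorescence all below set limits, cut at about 80% in these data, passing the limit was not always enough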;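 note: values below 100% mean blocked vesicle binding to the CD8+ T cells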
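Incubation: binding step 1.5 h, 37 °C, antibody labelling 20 min, ice; system: murine 2C transgenic CD8+ T lymphocytes; technique: cytometric PE anti-B7-1 and Alexa647 anti-CD8 signals after 1% paraformaldehyde fixation; also added: QL9-charged Drosophila Ld/ICAM-1/B7-1 vesicles; control set: naked versus QL9-loaded vesicles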
Mcl1 Noxa PPI = Mcl-1/Noxa binding inhibitors, primary screen, biochemical, TR-FRET, 1536-well | Induced myeloid leukemia cell differentiation protein Mcl-1 (Homo sapiens), Q07820 | TR-FRET Mcl-1/Noxa peptide binding, 2 h | inhibition, % at 21.7 µM | hit rate 1.5% among 220,000 | AID 1022, 2008;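 active = compounds that cut the protein-peptide binding signal by more than 50% relative to plate controls in a single-dose test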;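 note: His-tagged Mcl-1 with rhodamine Noxa BH3 peptide and terbium anti-His antibody; 0% = Mcl-1 plus Noxa peptide wells and 100% = peptide-only wells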
MCL1 BIM primary = inhibitors of MCL1 binding to BIM-BH3, primary screen, biochemical, fluorescence polarization; Induced myeloid leukemia cell differentiation protein Mcl-1 (Homo sapiens), Q07820; inhibition, % at 10.9 µM; GST-MCL1 / FITC-Bim-BH3 fluorescence polarization; hit rate 0.68% among 320,000;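 active = inhibition above the mean inhibition of all tested compounds plus 3 SD, set per campaign, cut at about 40% in these data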;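 note: 0% = DMSO wells and 100% = unlabeled Bim-BH3 peptide control; higher means more loss of mP so more displacement of Bim peptide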
Active calls of the source: *; / = not tested or not shown.

SMILES	Mcl-1 Bim block	DSG3 Ab inh	Mcl1-Bid inh	T cell HTS	Mcl1 Noxa PPI	MCL1 BIM primary
O=[N+]([O-])c1ccc(OCc2cnc(Cl)s2)c([N+](=O)[O-])c1	-1.0	86.8*	-12.8	257.7	-4.2	4.6
Cc1ccc(C(=O)NCc2nnc(SCC(=O)NC(C)c3ccccc3)n2C)cc1 (centres undefined)	-1.0	102.0	-5.5	186.9	-2.4	-1.8
c1ccc2c(c1)nc(N1CCOCC1)c1nnnn12	-1.0	104.8	-27.6	646.6	16.4	26.4
O=C(Nc1ccc(N2CCCC2)cc1)c1ccc2ccccc2c1	11.0	121.2	-34.1	272.6	74.5*	3.6
O=C(COC(=O)/C=C/c1cccc(F)c1)NC1CCCCC1	/	108.1	/	/	/	/
COc1ccccc1C(=O)Nc1ccnn1C1CCN(C)CC1	/	100.7	/	216.0	/	-0.4
O=C(COC(=O)C1CC(=O)N(Cc2ccco2)C1)c1ccc(OC(=O)c2ccco2)cc1 (centres undefined)	-4.0	89.3	-8.8	542.1	55.5*	26.2
Oc1nc(Nc2ccc(F)cc2)sc1/C=C1\C=Nc2ccccc21	/	101.5	31.9	207.8	102.2*	-10.9
N#CC(=C=[N-])c1nc2ccccc2nc1-[n+]1cccc(NC(=O)c2ccccc2)c1	/	102.1	3.6	196.7	5.3	6.8
c1ccc(-c2onc(-c3ccco3)c2-c2ccc3[nH]ccc3c2)cc1	/	96.8	/	422.6	/	7.6
O=C(c1ccc2nc(-c3ccco3)c(-c3ccco3)nc2c1)N1CCN(c2ccccc2)CC1	0.0	92.1	-19.3	425.9	52.2*	18.2
Cc1cccc(NC(=O)CSc2ncnc3nc[nH]c23)c1C	0.0	37.0*	-61.4	383.9	11.7	-11.9
CCc1ccccc1NS(=O)(=O)c1ccc2[nH]cc(C(=O)NCC3CCCO3)c(=O)c2c1 (centres undefined)	-2.0	79.6	59.4*	233.2	72.2*	7.2
COc1cccc(/C=C/C(=O)c2ccc3c(c2)OCCO3)c1OC	/	113.4	/	183.1	/	1.8
O=C(CCc1ccccc1)Nc1ccc(N2CCOCC2)c(Cl)c1	1.0	100.8	-11.4	400.2	-1.8	11.4
O=C(CN1CCN(CC(=O)Nc2ccccc2Cl)CC1)NCC1(N2CCOCC2)CCCCC1	/	108.2	/	/	/	/
CC(=O)c1cccc(S(=O)(=O)NC2CCSc3ccccc32)c1 (centres undefined)	/	112.5	/	381.5	/	6.3
Nc1nc(SCc2nnc(SCC(=O)O)n2-c2ccccc2)nc2sc3c(c12)CCCC3	1.0	-17.2*	3.1	260.4	7.5	2.9
Nc1ccc2c3c(cccc13)C(=O)N(c1ccccc1)C2=O	-3.0	111.6	-21.0	/	-212.7	/
Cc1ccc(C(=O)COC(=O)c2c(C)cc(=O)oc2C)cc1[N+](=O)[O-]	-6.0	108.0	2.6	199.9	14.2	8.6
Cc1ccc(N2CC(C(=O)Nc3ccc(N(C)C)cc3)CC2=O)cc1C (centres undefined)	0.0	98.2	-62.4	579.7	75.2*	11.8
Cc1ccccc1NC(=O)Cn1c(O)c(N=NC(=O)c2ccccc2O)c2ccccc21	0.0	100.8	66.0*	332.1	-10.9	30.8
CCOC(=O)CSc1nc2sc(C)c(C)c2c(=O)n1N	-3.0	57.5*	-6.5	194.6	22.0	-2.9
O=C1CCCN1CCCNCC(O)c1ccccc1 (centres undefined)	/	100.3	/	70.6	/	-6.5
O=C(Nc1ccc(-n2cccc2)cc1)C1CC1	2.0	67.7*	-25.6	239.8	3.9	2.4
SMILES	Mcl-1 Bim block	DSG3 Ab inh	Mcl1-Bid inh	T cell HTS	Mcl1 Noxa PPI	MCL1 BIM primary
O=C(Nc1nc2ccccc2[nH]1)NC1CCCCC1	/	112.7	/	387.7	/	3.2
CCOC(=O)C1=C[C@]2(CC)CCCN3CCc4c(n1c1ccccc41)[C@@H]32	-2.0	75.4*	-19.3	386.6	6.7	-7.8
O=C1CCc2cc(S(=O)(=O)NCCCC(=O)N3CCN(Cc4ccc5c(c4)OCO5)CC3)ccc2N1	40.0*	98.2	-55.1	316.5	2.7	-0.6
Cc1ccc(NC(=O)Cn2c(O)c(N=NC(N)=S)c3ccccc32)cc1	/	89.9	/	342.5	/	15.2
COc1ccc(-c2c(=O)n(OCc3ccccn3)c3ccccc3[n+]2[O-])cc1OC	-4.0	100.2	-20.5	264.7	53.8*	-2.1
CCOC(=O)c1c(C)nc2sc(C(=O)Nc3ccccc3)c(N)c2c1-c1ccc(OC)cc1	-3.0	87.8*	-16.7	385.5	3.2	1.6
[NH-]c1ncnc2c1N=C[N+]2=CC=CCO	/	94.5	-2.5	149.0	22.4	/
COc1ccccc1NC(=O)COc1ccc(/C=N/NS(=O)(=O)c2ccc(C)cc2)cc1	-5.0	102.0	-23.8	256.3	0.8	3.9
COc1ccc(NC(=O)CN2C(=O)NC(CC(C)C)C2=O)cc1S(=O)(=O)N1CCOCC1 (centres undefined)	/	81.4	/	911.2	/	4.4
CN=c1scc(C)n1/N=C/c1cc(Br)c(O)c(OC)c1	0.0	94.3	-40.1	370.1	52.6*	7.2
COc1cc(/C=N/NC(=O)c2ccc(Cn3cc([N+](=O)[O-])cn3)o2)cc(Br)c1O	0.0	95.0	-23.3	184.8	55.7*	-4.3
N#Cc1c2n(c3c(=O)n(CC(=O)c4ccc(Br)cc4)cnc13)CCCC2	-3.0	112.6	-2.2	335.0	-3.9	-10.8
CC(=O)Nc1ccc(/C=N/NC(=S)NC(C)C)cc1	-1.0	115.3	5.6	335.1	52.5*	12.6
CCCc1cc(=O)[nH]c(SCC(=O)Nc2cc(S(=O)(=O)N3CCOCC3)ccc2Cl)n1	/	122.2	/	365.7	/	/
C#CCOCCOCCOCCNc1nc(N2CCN(C(=O)[C@H](CCC(=O)O)n3cc(C(N)Cc4ccc(O)cc4)nn3)CC2)nc(N2CCN(C(=O)[C@H](Cc3ccc(O)cc3)n3cc(C(N)CC(C)C)nn3)CC2)n1 (some centres undefined)	/	/	-9.5	/	17.8	/
COc1cc(NC(=O)CSc2nccc(C)n2)c(C)cc1[N+](=O)[O-]	-2.0	79.3	-31.7	278.5	56.6*	4.6
CCOC(=O)c1c(C)nc2sc(C(N)=O)c(N)c2c1-c1ccccc1	-6.0	104.7	-19.2	266.2	4.2	6.1
